Screening data deposited in PubChem by Johns Hopkins Ion Channel Center.
TRPC6 inh: mouse TRPC6 channel inhibition; Q61143; HEK293-TRPC6, membrane potential dye, ACh-evoked depolarization; active compounds read low; B-score at 10 µM; hit rate 1.1% among 310,000; AID 2553;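 active = B-score under library mean minus 3 SD, initial fluorescence not abnormally high, positive integrated signal ratio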;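 also: B-score derived from integrated fluorescence ratio over the kinetic read; more negative B-score means stronger inhibition of depolarization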
TRPC4 inh: TRPC4 (mouse) channel inhibition; Q9QUQ5; HEK293 TRPC4beta/mu-opioid, DAMGO-evoked Fluo4 calcium flux; active compounds read low; B-score at 10 µM; hit rate 0.39% among 300,000; AID 2247;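 active = B-score over 3 SD under the library average, no early fluorescence shift, positive overall ratio signal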
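Assay system: Stable TRPC4beta/mu-opioid receptor HEK293 cells | Reagent: DAMGO in two steps, submaximal then maximal | Compound dosing: Single concentration per test compound | Signal: Fluo4 Ca2+ flux fluorescence | Evaluation: Per-well B score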
TRPC4 PAM: allosteric potentiators of mouse TRPC4 channel; hit rate 0.42% among 310,000; AID 2227; B-score at 10 µM; HEK293 TRPC4beta/mu-opioid, DAMGO EC20, Fluo-4 Ca2+ flux; active compounds read high; Q9QUQ5;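 active = B-score of calcium response area above 5 SD of library B-scores, with initial fluorescence ratio within 5 SD of library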;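 also: B-score of integrated fluorescence ratio over time as area under calcium response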
TRPC6 activator: activators of mouse TRPC6 channel; Q61143; HEK293-TRPC6 membrane potential dye fluorescence; active compounds read high; B-score at 10 µM; hit rate 0.13% among 310,000;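 active = B-score of the integrated fluorescence ratio above library mean plus 3 SD, and starting fluorescence ratio within library mean plus 5 SD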;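 also: higher score means more depolarization so channel activation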
TRPC4 agonist: activators of mouse TRPC4 channel | Q9QUQ5 | HEK293 TRPC4beta/mu-opioid, Fluo4 calcium fluorescence; active compounds read high | B-score at 10 µM | hit rate 0.49% among 310,000 | AID 2237;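 active = B-score above 5 SD of library B-scores, and initial fluorescence ratio not above library mean plus 5 SD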;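 also: positive B-score marks a calcium rise read as TRPC4 activation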
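Technique: kinetic Fluo4 calcium fluorescence; Test system: TRPC4beta and mu-opioid receptor HEK293 stable cells; Measure: B-scored integrated calcium fluorescence ratio; Benchmarks: low control buffer alone, high control maximal DAMGO; Schedule: 45 min room-temperature Fluo4 loading, 110 s read.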
* marks the source's active call; other numbers are inactive results; i = inactive. Sampled rows, rich in hits. Any-hit rate of the full collection: about 2.3%.

SMILES	TRPC6 inh	TRPC4 inh	TRPC4 PAM	TRPC6 activator	TRPC4 agonist
O=C(COc1ccccc1)NC1CCCN(Cc2ccccc2F)C1 (centres undefined)	i	i	i	i	i
Cn1nnnc1SCCNCc1ccccc1OCc1ccc(Cl)cc1	i	-7*	i	i	i
CCC1=C(OC(=O)N(CC)CC)N2C(=O)OC(=NCCc3c[nH]c4ccccc34)[C@]2(Cc2ccccc2)[C@H]2C1=CC[C@H]1C(=O)NC(=O)[C@H]12	i	i	i	i	i
O=C(Cc1cccc(C(F)(F)F)c1)NCC(=O)Nc1cc(Cl)ccc1Cl	i	i	i	i	i
CCCn1nc(C(=O)NC2CCCc3ccccc32)c2ccccc2c1=O (centres undefined)	i	i	23*	i	i
COc1ccc(OCC(O)CNCc2ccco2)cc1 (centres undefined)	i	i	i	i	i
Cc1cccc(OCCOCCN2CCNCC2)c1C	i	i	i	i	133*
CCC(C)(C)n1nnnc1C(c1ccc(C)cc1)N1CCN(C(=O)c2ccco2)CC1 (centres undefined)	i	i	i	i	i
CCOc1ccccc1N(CC)C(=O)c1nn(C)c2c1CSc1ccccc1-2	i	-6*	i	i	i
Cc1ccc(S(=O)(=O)N(C)c2ccc(C(=O)Nc3ccccc3C(=O)N3CCOCC3)cc2)cc1	i	i	i	i	i
COc1ccc(NC(=O)C(=O)NCCC2CCCCN2S(=O)(=O)c2ccc(F)cc2)cc1 (centres undefined)	i	i	i	i	i
COc1ccc(F)cc1C(=O)C1CCCN(Cc2ccc3c(c2)OCCO3)C1 (centres undefined)	i	-7*	i	i	i
C=CCn1c(=O)c2ccccc2n2c(SCC(=O)NC)nnc12	i	i	i	i	i
CC(=O)N1CCN(c2ccccc2NC(=O)c2ccc3ccccc3c2)CC1	i	-5*	i	i	i
O=S(=O)(Nc1cccc(CCc2ccccn2)c1)c1cc(Cl)ccc1Cl	i	i	13*	i	i
CC(=O)Nc1cccc(-c2nnc(-c3ccc(C)cc3)o2)c1	i	i	i	i	i
Cc1ccc2c(c1)c(CC(=O)Nc1ccc(F)cc1)c(C(=O)O)n2C	i	i	i	i	i
O=C(O)/C=C/C(=O)Nc1ccc(-c2ccccc2)cc1	i	i	i	i	i
CN1CCN(C(=O)N2c3ccccc3C=Cc3ccccc32)CC1	i	i	13*	i	i
CS(=O)(=O)NCCNc1ncc(C(F)(F)F)cc1Cl	i	i	i	i	i
Cn1c(=O)c2c(nc(CN3CCc4ccccc4C3)n2Cc2ccccc2F)n(C)c1=O	i	i	i	i	169*
COc1ccccc1OCC(=O)Nc1ccc(Cl)cc1	i	-7*	i	i	i
Cc1cccc(N2CCN(CC(=O)Nc3nccs3)CC2)c1C	-5.6*	i	i	13*	i
COCCNC(=O)c1onc(CSc2ccccc2)c1C(=O)NCCOC	i	i	i	i	i
Cc1ccccc1N(C(=O)c1snc(C(N)=O)c1N)C(C(=O)NCC1CCCO1)c1ccc(F)cc1 (centres undefined)	i	-6*	i	i	i
SMILES	TRPC6 inh	TRPC4 inh	TRPC4 PAM	TRPC6 activator	TRPC4 agonist
CN(Cc1ccc(Cl)cc1)C(=O)c1ccc2ccccc2n1	i	i	i	i	i
COc1ccc(-c2noc(CN3CCCCC3c3nccn3C)n2)cc1 (centres undefined)	i	i	i	i	i
CCN1CCN(c2ccc(S(=O)(=O)N3CCCCC3)cc2NC(=O)COc2ccccc2)CC1	i	i	i	i	125*
Cc1ccc(C(=O)NC(=S)NNC(=O)COc2ccccc2C)cc1	i	i	i	i	54*
CC(Oc1ccc(Br)cc1)C(=O)Nc1ccc(S(=O)(=O)N(C)C2CCN(C)CC2)cc1 (centres undefined)	i	i	i	i	63*
CCOc1ccc(-n2c(C)c(C(C)=O)c3cc(O)ccc32)cc1	i	i	11*	i	i
O=C(CCN1C(=O)/C(=C/c2ccc3c(c2)OCO3)SC1=S)Nc1cccc(C(=O)O)c1	i	i	i	i	i
CCN(CC)CCn1c2ccccc2c2nc3ccccc3nc21	i	i	i	i	i
CN(C)CCOC(=O)c1cccc(Br)c1	i	i	10*	i	44*
CCOc1ccc(S(=O)(=O)N(C)c2ccc(OCC(=O)N3c4ccc(C)cc4C4CN(C)CCC43)cc2)cc1 (centres undefined)	i	i	i	i	i
CN(CCC(=O)Nc1ccc2c(c1)OCO2)Cc1ccccc1	i	i	i	i	53*
Cc1cccc(-c2nc(S(=O)(=O)c3ccc(F)cc3)c(NCCCN3CCOCC3)o2)c1	i	i	i	i	i
Cc1c(Cl)cccc1NC(=O)c1ccccc1-c1ccccc1C(=O)O	i	i	i	i	i
c1ccc(-c2nc3nc4ccccc4nc3n2Cc2ccco2)cc1	i	i	i	i	i
OCCN1CCN(c2nc(-c3ccccc3)c3cc(Cl)ccc3n2)CC1	i	i	i	i	i
CC(=O)N1CCCc2ccc(NS(=O)(=O)c3ccc(C)c(C)c3)cc21	i	i	i	i	i
CC(C)Cc1ccc(CN2CCCC(NC(=O)CCN3CCCCC3=O)C2)cc1 (centres undefined)	i	i	i	i	i
CCOc1ccc(Cc2noc3c2C(=O)CC(C)(C)C3)cc1OCC	i	i	i	i	i
CCCCN(CC)CCNC(=O)CCC(=O)Nc1ccc2nc(N3CCN(C)CC3)cc(C)c2c1	i	i	i	i	118*
Cc1cccc(-n2cc(-c3ccccc3)c3c(NN4CCOCC4)ncnc32)c1	i	i	14*	i	i
O=C(COc1ccc(/C=N/NC(=O)c2ccncc2)cc1)Nc1ccc([N+](=O)[O-])cc1	i	i	i	i	i
CCNC(=O)c1cc(Cl)ccc1OC	i	i	i	i	i
CCCCN(CC)CCNC(=O)c1cc2c(C)nc3ccccc3c2o1	i	i	i	i	138*
